# pIC50, pKi: −log10 of the molar value.
# Experiments:
# [1] = target: T1, Motilin receptor (Homo sapiens, UniProt O43193); assay: Displacement of [125I]motilin from human MOTR
# In short: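 Competition binding on isolated membranes expressing human motilin receptor, with radioiodinated porcine motilin ([125I]-motilin) as tracer. 11-point concentration curves gave Ki, with a top test concentration of 10 µM. Compounds came from 10 mM DMSO stocks stored at -60 °C.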
# [2] = target: T1, Motilin receptor; assay: Activity at human MOTR expressed in CHO cells assessed as inhibition of motilin-induced calcium release; assay type: functional, cell-based
# In short: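 Whole CHO cells expressing cloned human motilin receptor; intracellular Ca2+ release evoked by motilin read out by aequorin luminescence. Compounds were tested in antagonist mode and also checked for agonist activity at concentrations up to 10 µM. Compound stocks were 10 mM in DMSO, stored at -60 °C.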
# [3] = target: T1, Motilin receptor; assay: Activity at human MOTR expressed in CHO cells assessed as inhibition of motilin-induced calcium release upto 10 uM; assay type: functional, cell-based; settings: filed as antagonist
# In short: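 Aequorin luminescence assay on whole CHO cells expressing cloned human motilin receptor, measuring inhibition of motilin-induced Ca2+ release. Agonist activity was also checked at concentrations up to 10 µM. Compounds were TFA salts held as 10 mM DMSO stocks at -60 °C.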
# [4] = species on record: Oryctolagus cuniculus; assay: Antagonist activity against rabbit duodenum; settings: read-out: pA2 (converted)
# T1 sequence (O43193 whole entry): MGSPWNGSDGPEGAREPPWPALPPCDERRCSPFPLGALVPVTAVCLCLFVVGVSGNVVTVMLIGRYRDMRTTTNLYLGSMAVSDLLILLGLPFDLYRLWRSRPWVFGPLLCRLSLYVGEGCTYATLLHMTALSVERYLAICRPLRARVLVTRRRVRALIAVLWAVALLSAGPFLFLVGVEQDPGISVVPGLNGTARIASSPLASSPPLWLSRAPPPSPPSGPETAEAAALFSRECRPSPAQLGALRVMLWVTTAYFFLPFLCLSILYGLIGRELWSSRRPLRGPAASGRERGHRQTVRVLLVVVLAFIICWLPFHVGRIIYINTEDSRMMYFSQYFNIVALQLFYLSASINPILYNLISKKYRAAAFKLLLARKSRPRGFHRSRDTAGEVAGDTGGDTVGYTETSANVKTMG
pKi [1],pIC50 [2],Activity [3],Compound,Kb [4] [nM]
8.10,7.64,Antagonist,CCC[C@@H]1NC(=O)[C@@H](C(C)C)NC(=O)[C@@H](Cc2ccc(OC)cc2)NCCOc2ccccc2CCCNC1=O,100
6.86,7.13,Antagonist,CCC[C@@H]1NC(=O)[C@@H](C(C)C)NC(=O)[C@@H](Cc2ccc(O)cc2)NCCOc2ccccc2/C=C/CNC1=O,
5.73,,Antagonist,CCC[C@@H]1OC(=O)[C@@H](C(C)C)NC(=O)[C@@H](Cc2ccc(O)cc2)NCCOc2ccccc2CCCNC1=O,
5.49,,Antagonist,CCC[C@@H]1NC(=O)[C@@H](C(C)C)NC[C@@H](Cc2ccc(O)cc2)NCCOc2ccccc2CCCNC1=O,
5.22,,Antagonist,CCC[C@@H]1NC(=O)[C@@H](C(C)C)NC(=O)[C@@H](Cc2ccc(O)cc2)NCCc2ccccc2CCCCNC1=O,
6.73,,Antagonist,CC(C)[C@H]1NC(=O)[C@@H](Cc2ccc(O)cc2)NCCOc2ccccc2/C=C/CNC(=O)[C@H](Cc2ccccc2)NC1=O,
< 5.00,,Antagonist,CCC[C@@H]1NC(=O)[C@@H](C(C)C)NC(=O)[C@@H](Cc2ccc(O)cc2)NCCCc2ccccc2/C=C/CNC1=O,
5.59,,Antagonist,CC(C)[C@H]1NC(=O)[C@@H](Cc2ccc(O)cc2)NCCOc2ccccc2/C=C/CNC(=O)[C@H](CC(=O)O)NC1=O,
6.47,,Antagonist,CCC[C@H]1NC(=O)[C@@H](C(C)C)NC(=O)[C@@H](Cc2ccc(O)cc2)NCCOc2ccccc2/C=C/CNC1=O,
< 5.00,,Antagonist,CCC[C@H](NC(=O)[C@H](NC(=O)[C@@H](Cc1ccc(O)cc1)NCCOc1ccccc1/C=C/CNC(C)=O)C(C)C)C(N)=O,
< 5.00,,Antagonist,CCC[C@@H]1NC(=O)[C@@H](C(C)C)NC(=O)[C@@H](Cc2ccc(O)cc2)NCCc2ccccc2CCCNC1=O,
< 5.00,,Antagonist,CCC[C@@H]1NC(=O)[C@@H](C(C)C)NC(=O)[C@@H](Cc2ccc(O)cc2)NCCCc2ccccc2CCNC1=O,
< 5.00,,Antagonist,CCC[C@@H]1NC(=O)[C@@H](C(C)C)NC(=O)[C@@H](c2ccccc2)NCCOc2ccccc2CCCNC1=O,

# From ChEMBL document CHEMBL1137350, “Discovery of a new class of macrocyclic antagonists to the human motilin receptor” (J Med Chem, 2006)
